Screens from PubChem BioAssay.
E-selectin induc: induces E-selectin expression in human endothelial cells; HUVEC E-selectin immunofluorescence imaging; normalized: neutral wells 0, TNF-alpha wells 100; activation, % at 7.58 µM; 260,000 compounds, 0.37% hits; AID 686992;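 active = mean E-selectin-positive cell signal at least 10% of the positive control, reached in at least 60% of replicates, without over 20% cell loss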
Target sequence (P16581 whole entry, looked up): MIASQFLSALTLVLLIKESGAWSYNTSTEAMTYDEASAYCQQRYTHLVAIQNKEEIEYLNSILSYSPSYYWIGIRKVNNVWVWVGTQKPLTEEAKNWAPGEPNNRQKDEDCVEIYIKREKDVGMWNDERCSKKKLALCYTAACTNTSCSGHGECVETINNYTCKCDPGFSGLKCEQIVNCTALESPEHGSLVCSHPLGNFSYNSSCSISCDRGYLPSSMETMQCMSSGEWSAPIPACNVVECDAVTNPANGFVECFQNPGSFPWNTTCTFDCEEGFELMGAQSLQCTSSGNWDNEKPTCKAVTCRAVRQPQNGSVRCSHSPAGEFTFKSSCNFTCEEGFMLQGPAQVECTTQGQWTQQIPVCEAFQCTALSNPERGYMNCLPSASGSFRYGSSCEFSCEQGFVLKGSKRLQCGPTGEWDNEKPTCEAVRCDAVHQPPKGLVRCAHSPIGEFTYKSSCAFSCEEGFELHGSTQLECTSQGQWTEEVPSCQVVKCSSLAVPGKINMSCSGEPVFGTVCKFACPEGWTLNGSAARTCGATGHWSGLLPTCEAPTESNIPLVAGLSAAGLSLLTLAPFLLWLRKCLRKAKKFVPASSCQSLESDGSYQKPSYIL
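Read-out: % PE-positive cells | Test system: HUVEC | Doses: One compound dose added by pin transfer | Buffer or medium: EGM-2 over gelatin coat | Signal: Immunofluorescence imaging | Benchmarks: TNF-alpha, DMSO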
Xi reactivation: reactivates the inactive X chromosome in mouse fibroblasts | XiGFP mouse fibroblasts, % GFP-positive cells imaging, 3 d; cells co-treated with 5-aza-dC sensitizer; scaled so ellipticine positive control = 100% | activation, % at 7.58 µM | 360,000 compounds, 0.055% hits;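 active = mean normalized replicate activation at least 10% and every replicate at or above 10%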;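 also: 0% = median of on-plate neutral control wells and 100% = ellipticine 6 µM median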
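System: XiGFP fibroblasts, SV40-immortalized. Medium: DMEM plus 5-aza-dC sensitizer. Doses: single point. Timing: 3 d treatment, 15 min room-temperature fixation. Control set: ellipticine 6 µM.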
Numbers without * were called inactive; / = no result given; ! = repeats disagree. Many of the other results were omitted from the sample, so hits are more common in it than they were.

SMILES | E-selectin induc | Xi reactivation
Cc1ccc(S(=O)(=O)Nc2ccc3c(c2)C(=O)N([C@H](C)CO)C[C@@H](C)[C@@H](CN(C)CC2CCCCC2)OCCCC[C@@H](C)O3)cc1 | 0.0 | 0.3
O=C(NCc1ccccn1)[C@@H]1[C@@H](CO)[C@@H]2Cn3c(cccc3=O)[C@H]1N2CC1CCCC1 | 0.5 | -0.1
CC(=O)N(C)C[C@@H]1Oc2ncc(-c3ccccc3C)cc2C(=O)N([C@H](C)CO)C[C@@H]1C | -0.2 | 0.0
COc1cccc(NC(=O)C2C3C=CC4(O3)C2C(=O)N(CCCN2CCCCC2)C4C(=O)NC2CCCCC2)c1 (stereo not drawn) | 29.1* | 0.4
C[C@@H]1CN([C@H](C)CO)C(=O)c2cccc(NS(=O)(=O)c3ccc(F)cc3)c2O[C@@H]1CN(C)S(=O)(=O)c1cccs1 | 35.6* | 0.0
C[C@H]1CCCCO[C@H](CN(C)CC2CC2)[C@@H](C)CN([C@@H](C)CO)C(=O)c2cc(NS(=O)(=O)c3ccccc3)ccc2O1 | -0.2 | 0.5
NC1=NC(=O)/C(=C/c2cccc(F)c2)S1 | 54.2* | 0.3
COC(=O)c1cccnc1-n1c(=O)c2cccnc2n(Cc2cccc([N+](=O)[O-])c2)c1=O | -0.8 | 0.4
C[C@H]1CN([C@@H](C)CO)C(=O)c2cc(-c3cccc(F)c3)cnc2O[C@@H]1CN(C)C(=O)C1CCCCC1 | 0.5 | -1.2
CC(C)NC(=O)N(C)C[C@@H]1Oc2ccc(NC(=O)Cn3cnnn3)cc2C(=O)N([C@@H](C)CO)C[C@@H]1C | 12.2 | 0.0
COCC(=O)N(C)C[C@@H]1Oc2ncc(C#Cc3ccc(F)cc3)cc2C(=O)N([C@H](C)CO)C[C@@H]1C | 0.1 | -1.2
COc1ccc(NC(=O)Nc2cccc3c2O[C@@H](CN(C)S(=O)(=O)c2cn(C)cn2)[C@H](C)CN([C@H](C)CO)C3=O)cc1 | / | -1.1
CC(=O)Nc1ccc(NC(=O)COc2ccc(Cl)cc2Cl)cc1 | 47.5* | 0.2
O=C(O)Cn1cc(C(=O)C(F)(F)F)c2ccccc21 | 49.3* | 0.0
C[C@H](CO)N1C[C@H](C)[C@H](CN(C)Cc2ccc3c(c2)OCO3)Oc2ccc(NC(=O)Cn3cnnn3)cc2C1=O | 38.5* | -0.1
CCCNC(=O)N1CC2(CCN(C)CC2)c2c(n(C)c3cc(OC)ccc23)[C@@H]1CO | / | 0.1
CNC(=O)C[C@H]1CC[C@H]2[C@@H](COc3ccc(NC(=O)c4cccc(F)c4)cc3C(=O)N2C)O1 | 91.9* | 0.0
COc1ccc(OCCN2CCN(S(=O)(=O)c3ccccc3C#N)CC2)cc1 | / | -0.1
C[C@@H]1CN([C@H](C)CO)C(=O)c2cc(NC(=O)NC3CCCCC3)ccc2O[C@@H](C)CCCCO[C@@H]1CN(C)Cc1ccncc1 | -0.2 | 0.3
CO[C@@H]1CN(C)C(=O)c2cc(NC(=O)c3ccc(Oc4ccccc4)cc3)ccc2OC[C@@H](C)N(C(C)=O)C[C@H]1C | 0.5 | 0.6
Cc1ccc(S(=O)(=O)Nc2ccc3c(c2)C(=O)N([C@@H](C)CO)C[C@H](C)[C@H](CN(C)Cc2ccncc2)OCCCC[C@@H](C)O3)cc1 | / | 0.1
COc1ccc(NC(=O)Nc2ccc3c(c2)C(=O)N([C@@H](C)CO)C[C@@H](C)[C@@H](CN(C)S(=O)(=O)c2ccc(F)cc2)O3)cc1 | 37.4* | 0.0
CC(C)(C)CC(=O)Nc1ccc(-c2cn3cccnc3n2)cc1 | 34.4* | 0.0
Cc1ccc(/C=N/NC(=O)c2cc3c(ccc4ccccc43)o2)o1 | -0.1 | 0.1
c1ccc(-c2ccccc2OCCOCCN2CCOCC2)cc1 | -0.3 | 0.0
SMILES | E-selectin induc | Xi reactivation
c1ccc(-c2ccccc2OCCOCCN2CCNCC2)cc1 | 38.8* | 0.2
O=C(NC(Cc1ccccc1)c1nc2ccccc2[nH]1)c1cccc([N+](=O)[O-])c1 (stereo not drawn) | 83.2* | 0.0
COc1ccc(S(=O)(=O)N(C)C[C@H]2Oc3ccc(NC(=O)Nc4ccc(F)cc4)cc3C(=O)N([C@H](C)CO)C[C@@H]2C)cc1 | -0.2 | -1.0
Cc1ccccc1-c1ccc([C@@H]2[C@@H](CO)N3C(=O)CN(C(=O)Nc4ccc(F)cc4)C[C@@H]23)cc1 | 0.1 | 0.1
OCCN1CCN(c2nc(-c3ccccc3)c3cc(Br)ccc3n2)CC1 | 0.4 | 0.0
COc1ccc(NC(=O)N(C)C[C@@H]2OCc3cn(nn3)CCCC(=O)N([C@H](C)CO)C[C@@H]2C)cc1 | 0.0 | -0.5
C[C@H](CO)N1C[C@H](C)[C@H](CN(C)S(=O)(=O)c2ccccc2)Oc2c(NC(=O)C3CCOCC3)cccc2C1=O | 31.3* | -0.1
C[C@H]1CN([C@@H](C)CO)C(=O)c2cc(NC(=O)Cc3cn(C)c4ccccc34)ccc2O[C@@H]1CN(C)Cc1ccc2c(c1)OCO2 | -8.4 | -1.2
C[C@H]1CN([C@@H](C)CO)C(=O)c2cc(C#CC3(O)CCCC3)cnc2O[C@@H]1CN(C)C(=O)C1CCOCC1 | 0.0 | -0.8
O=C(CNC(=S)NC(=O)c1ccc(F)cc1)c1ccccc1 | 1.1 | -0.1
C[C@H]1CN([C@@H](C)CO)C(=O)c2cccc(NS(C)(=O)=O)c2O[C@@H]1CN(C)Cc1ccc(Oc2ccccc2)cc1 | 31.8* | -0.1
CO[C@@H]1CN(C)C(=O)c2cc(NC(=O)c3cccc(F)c3)ccc2OC[C@H](C)N(C(C)=O)C[C@@H]1C | 0.3 | 0.3
C[C@@H]1CCCCO[C@@H](CN(C)S(=O)(=O)c2ccc(F)cc2)[C@H](C)CN([C@H](C)CO)C(=O)c2cc(NC(=O)CCCN(C)C)ccc2O1 | 0.2 | 0.3
C[C@@H]1CN([C@H](C)CO)C(=O)Cc2cc(NC(=O)Cc3ccccc3)ccc2O[C@H]1CN(C)S(C)(=O)=O | 67.9* | 0.0
NS(=O)(=O)c1cccc(-n2cnnn2)c1 | 0.3 | 39.8*
C[C@@H]1CN([C@@H](C)CO)C(=O)c2cc(C#CC3CCCCC3)cnc2O[C@@H]1CN(C)S(C)(=O)=O | -0.2 | -0.9
Cc1ccc2c(c1)C=CC(C#N)N2C(=O)c1ccccc1 (stereo not drawn) | / | 1.7
COC1C(CO)OC(n2c3c(Cl)cccc3c3c4c(c5c6cccc(Cl)c6[nH]c5c32)C(=O)NC4=O)C(O)C1O (stereo not drawn) | 0.4 | 23.4*
C[C@@H]1CN([C@H](C)CO)C(=O)c2cccc(NC(=O)C3CCCCC3)c2O[C@H]1CN(C)Cc1ccccc1 | 0.4 | 0.3
C[C@H](CO)N1C[C@H](C)[C@@H](CN(C)C(=O)Nc2ccccc2)Oc2c(NS(=O)(=O)c3cccs3)cccc2C1=O | 0.8 | 1.0
C[C@@H]1CN([C@@H](C)CO)C(=O)c2cc(NS(=O)(=O)c3cccs3)ccc2O[C@@H]1CN(C)C(=O)Nc1ccc2c(c1)OCO2 | 36.0* | -0.1
CC(C)NC(=O)N(C)C[C@@H]1Oc2ccc(NS(=O)(=O)c3ccc(F)cc3)cc2CC(=O)N([C@@H](C)CO)C[C@@H]1C | 0.3 | -0.1
COc1ccc(S(=O)(=O)N(C)C[C@@H]2Oc3ccc(NC(=O)CCCN(C)C)cc3C(=O)N([C@H](C)CO)C[C@@H]2C)cc1 | 24.4 | 0.1
C[C@H](CO)N1C[C@H](C)[C@@H](CN(C)Cc2ccc(-c3ccccc3)cc2)Oc2c(NC(=O)Nc3cccc4ccccc34)cccc2C1=O | 90.5* | 0.1
Cc1ccc(S(=O)(=O)N2CCCCC2)cc1C(=O)NC1CCCCC1 | / | 0.1
CC1=[N+](C)c2ccc3ccccc3c2C1(C)C | 196.2* | 1.1
